Assay results collected from several papers.
Organism: Candida albicans
Observed: microbial growth
Technique: broth dilution

With CC(C)c1ccc(/C=C2\N=C(SCC(=O)O)N(c3ccccc3)C2=O)cc1 the MIC was 21 µg/mL (ATCC10 ATCC10231).
C/C(=N\CCNCCNCC/N=C(\C)c1c(O)c2ccccc2oc1=O)c1c(O)c2ccccc2oc1=O has an MIC of 15.6 µg/mL (48 h).
COc1ccc(N2N=C(C(=O)c3ccc(Nc4cnccn4)cc3)SC2=C(C#N)C#N)cc1 has an MIC of 12.5 µg/mL (ATCC10231).
With CC(=O)N1CCN(c2ccc(OCC3COC(Cn4ccnc4)(c4ccc(Cl)cc4Cl)O3)cc2)CC1 (stereo not shown) the MIC was 1 µM (17546; 48 h).
With C/C(=N\CCNCC/N=C(\C)c1c(O)c2ccccc2oc1=O)c1c(O)c2ccccc2oc1=O the MIC was 7.81 µg/mL (48 h).
For OC(Cn1cncn1)(Cn1cncn1)c1ccc(F)cc1F, the MIC was 2 µg/mL (SN152; 24 h).
C[C@@H]1[C@H](O)[C@@H](C)/C=C/C=C/C=C/C=C/C=C/C=C/C=C/[C@H](O[C@@H]2O[C@H](C)[C@@H](O)[C@H](N)[C@@H]2O)C[C@@H]2O[C@](O)(C[C@@H](O)C[C@@H](O)[C@H](O)CC[C@@H](O)C[C@@H](O)CC(=O)O[C@H]1C)C[C@H](O)[C@H]2C(=O)O gave an MIC of less than 0.25 µM (SP3876; 48 h).
The MIC of N#CC(C#N)=C1SC(C(=O)c2ccc(Nc3cnccn3)cc2)=NN1c1ccc([N+](=O)[O-])cc1 is reported as 12.5 µg/mL (ATCC10231).
With C[C@@H]1[C@H](O)[C@@H](C)/C=C/C=C/C=C/C=C/C=C/C=C/C=C/[C@H](O[C@@H]2O[C@H](C)[C@@H](O)[C@H](N)[C@@H]2O)C[C@@H]2O[C@](O)(C[C@@H](O)C[C@@H](O)[C@H](O)CC[C@@H](O)C[C@@H](O)CC(=O)O[C@H]1C)C[C@H](O)[C@H]2C(=O)O the MIC was 2 µg/mL (ATCC10231; 48 h).
The MIC of C[C@@H]1[C@H](O)[C@@H](C)/C=C/C=C/C=C/C=C/C=C/C=C/C=C/[C@H](O[C@@H]2O[C@H](C)[C@@H](O)[C@H](N)[C@@H]2O)C[C@@H]2O[C@](O)(C[C@@H](O)C[C@@H](O)[C@H](O)CC[C@@H](O)C[C@@H](O)CC(=O)O[C@H]1C)C[C@H](O)[C@H]2C(=O)O is reported as 0.5 µg/mL (ATCC90028; 48 h).
For OC(Cn1cncn1)(Cn1cncn1)c1ccc(F)cc1F, the MIC was 1 µM (56452; 48 h).
N#CC(=C1C=CC(=NOC(=O)c2ccccc2)C=C1)c1ccccc1 has an MIC of 256 µg/mL (ATCC10231; 48 h).
For Cc1ccc(-c2cc(-c3ccc(OCc4ccccc4)cc3)nc3c(N=Nc4ccc(F)cc4)c(N)nn23)cc1, the MIC was 62.5 µg/mL (ATCC10231).
With C#CCON=C1C=CC(=C(C#N)c2ccccc2)C=C1 the MIC was 32 µg/mL (ATCC10231; 48 h).
COc1ccc(N=Nc2c(N)nn3c(-c4ccc(C)cc4)cc(-c4ccc(OCc5ccccc5)cc4)nc23)cc1 has an MIC of 62.5 µg/mL (ATCC10231).
COc1ccc(-n2nc(C(=O)c3ccc(Nc4cnccn4)cc3)sc2=N)cc1 has an MIC of 50 µg/mL (ATCC10231).
